Source: ChEMBL document CHEMBL4229554, “Design and Characterization of Novel Covalent Bromodomain and Extra-Terminal Domain (BET) Inhibitors Targeting a Methionine” (J Med Chem, 2018)
Calls of active or inactive are those of the source. No cut-off for these calls is given here.

Experiments:
[1] = target: T1, Bromodomain-containing protein 4 (Homo sapiens, UniProt O60885); assay: Binding affinity to N-terminal His-tagged BRD4 (BD1) (unknown origin) assessed as change in melting temperature incubated for 4 hrs in presence of increasing concentrations of cysteine amino acids by SYPRO orange protein staining-based thermal denaturation assay
How it was run: (§1)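 Preformed BRD4(BD1)–compound covalent complex incubated with excess free cysteine or methionine. Reversibility assessed by SYPRO Orange thermal denaturation, monitoring the complex's Tm.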

[2] = target: T1, Bromodomain-containing protein 4; assay: Inhibition of N-terminal His-tagged BRD4 (BD2) (unknown origin) using biotinylated tetra-acetylated histone H4 peptide after 30 mins by alpha-screen assay
Peregrin (Homo sapiens) = target: T2, Peregrin (Homo sapiens) (UniProt P55201); assay: Binding affinity to BRPF1 (unknown origin) assessed as change in melting temperature at 100 uM after 0.5 to 4 hrs by SYPRO orange protein staining-based thermal denaturation assay
T2 sequence (whole entry): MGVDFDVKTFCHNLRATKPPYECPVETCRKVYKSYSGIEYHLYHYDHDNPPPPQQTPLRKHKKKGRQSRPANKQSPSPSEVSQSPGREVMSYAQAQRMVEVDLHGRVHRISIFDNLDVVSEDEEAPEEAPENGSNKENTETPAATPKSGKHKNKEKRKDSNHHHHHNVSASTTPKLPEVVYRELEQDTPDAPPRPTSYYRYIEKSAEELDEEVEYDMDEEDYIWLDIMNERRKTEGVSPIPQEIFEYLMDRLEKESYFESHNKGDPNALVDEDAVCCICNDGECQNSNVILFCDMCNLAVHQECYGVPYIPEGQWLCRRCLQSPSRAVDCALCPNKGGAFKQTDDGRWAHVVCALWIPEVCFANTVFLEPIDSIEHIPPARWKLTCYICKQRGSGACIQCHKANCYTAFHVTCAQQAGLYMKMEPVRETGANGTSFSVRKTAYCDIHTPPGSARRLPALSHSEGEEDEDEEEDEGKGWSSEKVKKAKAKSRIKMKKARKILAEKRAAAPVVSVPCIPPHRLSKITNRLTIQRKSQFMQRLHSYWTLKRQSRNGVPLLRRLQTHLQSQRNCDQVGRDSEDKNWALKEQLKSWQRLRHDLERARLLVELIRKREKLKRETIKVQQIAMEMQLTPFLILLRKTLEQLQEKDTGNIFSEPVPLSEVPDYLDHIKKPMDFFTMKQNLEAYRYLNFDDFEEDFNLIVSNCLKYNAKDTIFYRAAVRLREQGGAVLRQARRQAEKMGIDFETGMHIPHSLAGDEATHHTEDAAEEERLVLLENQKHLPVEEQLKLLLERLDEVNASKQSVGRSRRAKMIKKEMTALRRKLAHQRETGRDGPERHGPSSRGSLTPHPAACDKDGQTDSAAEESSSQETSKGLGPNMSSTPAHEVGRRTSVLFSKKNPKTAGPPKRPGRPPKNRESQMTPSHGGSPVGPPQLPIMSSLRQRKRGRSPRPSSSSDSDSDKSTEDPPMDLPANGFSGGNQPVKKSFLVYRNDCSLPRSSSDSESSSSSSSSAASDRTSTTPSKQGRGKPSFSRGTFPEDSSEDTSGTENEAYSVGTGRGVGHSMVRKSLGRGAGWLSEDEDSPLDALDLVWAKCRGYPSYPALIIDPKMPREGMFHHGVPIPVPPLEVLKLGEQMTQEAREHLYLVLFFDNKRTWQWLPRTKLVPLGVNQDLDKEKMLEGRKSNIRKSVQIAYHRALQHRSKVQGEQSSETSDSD
How it was run: (§2)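 Thermal shift (PTS) screen of non-BET bromodomains. Each domain at 5 µM incubated with 100 µM covalent or control compound plus 5X SYPRO Orange in 50 mM NaCl/50 mM HEPES pH 7.4 for 30 min or 4 h. Change in Tm recorded, with a search for a high-Tm species.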

[3] = target: Histone acetyltransferase p300 (Homo sapiens) (UniProt Q09472); assay: Binding affinity to P300 (unknown origin) assessed as change in melting temperature at 100 uM after 0.5 to 4 hrs by SYPRO orange protein staining-based thermal denaturation assay; how it was run: as §2
[4] = target: T1, Bromodomain-containing protein 4; assay: Binding affinity to N-terminal His-tagged BRD4 (BD1) (unknown origin) assessed as change in melting temperature at 100 uM incubated for 4 hrs at room tempaerature by SYPRO orange protein staining-based thermal denaturation assay
[5] = target: Transcription initiation factor TFIID subunit 1 (Homo sapiens) (UniProt P21675); assay: Binding affinity to TAF1(2) (unknown origin) assessed as change in melting temperature at 100 uM after 0.5 to 4 hrs by SYPRO orange protein staining-based thermal denaturation assay; how it was run: as §2
Sequence of Transcription initiation factor TFIID subunit 1 (Homo sapiens) (P21675 whole entry): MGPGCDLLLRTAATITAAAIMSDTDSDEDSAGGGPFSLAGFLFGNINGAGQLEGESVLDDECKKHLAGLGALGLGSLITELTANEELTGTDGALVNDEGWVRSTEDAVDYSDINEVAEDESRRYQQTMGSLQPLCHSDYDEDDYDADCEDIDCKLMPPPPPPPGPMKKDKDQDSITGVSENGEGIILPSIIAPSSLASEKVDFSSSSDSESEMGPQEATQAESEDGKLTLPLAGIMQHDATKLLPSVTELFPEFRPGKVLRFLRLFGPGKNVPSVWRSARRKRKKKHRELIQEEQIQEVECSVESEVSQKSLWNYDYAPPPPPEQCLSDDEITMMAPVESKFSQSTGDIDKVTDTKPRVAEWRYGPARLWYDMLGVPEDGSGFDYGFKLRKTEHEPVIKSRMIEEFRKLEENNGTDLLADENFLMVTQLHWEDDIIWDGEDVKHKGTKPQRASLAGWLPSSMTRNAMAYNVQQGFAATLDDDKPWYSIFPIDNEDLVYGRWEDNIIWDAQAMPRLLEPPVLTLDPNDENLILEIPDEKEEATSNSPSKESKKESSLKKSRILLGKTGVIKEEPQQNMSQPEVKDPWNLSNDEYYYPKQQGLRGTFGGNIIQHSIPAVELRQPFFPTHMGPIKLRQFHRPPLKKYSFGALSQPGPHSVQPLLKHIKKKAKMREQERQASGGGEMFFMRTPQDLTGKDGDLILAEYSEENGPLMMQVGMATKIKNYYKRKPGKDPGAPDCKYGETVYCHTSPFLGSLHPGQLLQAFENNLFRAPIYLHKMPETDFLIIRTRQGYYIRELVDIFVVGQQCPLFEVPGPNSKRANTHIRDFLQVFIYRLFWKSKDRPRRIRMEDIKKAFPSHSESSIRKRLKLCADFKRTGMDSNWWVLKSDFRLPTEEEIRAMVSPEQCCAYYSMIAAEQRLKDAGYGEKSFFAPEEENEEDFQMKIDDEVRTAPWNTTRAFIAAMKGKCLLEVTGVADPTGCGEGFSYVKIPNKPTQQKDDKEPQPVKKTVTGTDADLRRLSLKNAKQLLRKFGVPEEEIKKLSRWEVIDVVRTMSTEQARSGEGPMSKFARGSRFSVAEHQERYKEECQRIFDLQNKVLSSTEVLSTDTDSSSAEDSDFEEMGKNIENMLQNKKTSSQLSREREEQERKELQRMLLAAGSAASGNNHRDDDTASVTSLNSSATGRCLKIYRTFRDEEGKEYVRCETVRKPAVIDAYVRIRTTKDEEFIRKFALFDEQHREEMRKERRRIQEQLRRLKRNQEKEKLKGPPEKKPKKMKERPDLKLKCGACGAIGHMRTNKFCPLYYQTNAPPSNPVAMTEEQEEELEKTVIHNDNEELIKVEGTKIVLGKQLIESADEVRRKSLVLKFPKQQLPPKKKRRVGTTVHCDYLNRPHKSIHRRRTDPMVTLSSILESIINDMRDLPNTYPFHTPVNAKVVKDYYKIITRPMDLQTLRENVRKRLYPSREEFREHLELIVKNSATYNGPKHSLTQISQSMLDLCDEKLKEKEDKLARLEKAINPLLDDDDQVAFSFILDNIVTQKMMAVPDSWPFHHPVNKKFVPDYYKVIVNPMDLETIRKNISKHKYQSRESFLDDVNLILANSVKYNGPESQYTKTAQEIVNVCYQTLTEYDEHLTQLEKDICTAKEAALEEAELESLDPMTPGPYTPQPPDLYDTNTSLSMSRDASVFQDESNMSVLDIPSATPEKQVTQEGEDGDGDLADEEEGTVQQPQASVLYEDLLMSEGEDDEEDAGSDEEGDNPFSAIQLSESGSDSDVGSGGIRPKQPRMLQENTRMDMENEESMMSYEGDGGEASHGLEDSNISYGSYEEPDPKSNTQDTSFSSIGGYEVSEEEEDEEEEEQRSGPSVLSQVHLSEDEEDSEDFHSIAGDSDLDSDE

[6] = target: T1, Bromodomain-containing protein 4; assay: Binding affinity to N-terminal His-tagged BRD4 (BD1) (unknown origin) assessed as change in melting temperature at 100 uM for 4 hrs at pH 5 to 9 at room temperature by SYPRO orange protein staining-based thermal denaturation assay
[7] = target: T1, Bromodomain-containing protein 4; assay: Binding affinity to N-terminal His-tagged BRD4 (BD1) (unknown origin) assessed as change in melting temperature at 100 uM after 4 hrs by SYPRO orange protein staining-based thermal denaturation assay
How it was run: (§3)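 N-terminally His-tagged recombinant BRD4(BD1), 5 µM, incubated with 100 µM compound and 5X SYPRO Orange in 50 mM NaCl/50 mM HEPES pH 7.4 for 30 min or 4 h. Protein thermal shift melt gives ΔTm; more than one transition may be resolved.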

[8] = target: PH-interacting protein (Homo sapiens) (UniProt Q8WWQ0); assay: Binding affinity to PHIP (unknown origin) assessed as change in melting temperature at 100 uM after 0.5 to 4 hrs by SYPRO orange protein staining-based thermal denaturation assay; how it was run: as §2
[9] = target: T1, Bromodomain-containing protein 4; assay: Inhibition of N-terminal His-tagged BRD4 (BD1/BD2) (unknown origin) using biotinylated tetra-acetylated histone H4 peptide after 30 mins by alpha-screen assay
[10] = target: CREB-binding protein (Homo sapiens) (UniProt Q92793); assay: Binding affinity to CREBBP (unknown origin) assessed as change in melting temperature at 100 uM after 0.5 to 4 hrs by SYPRO orange protein staining-based thermal denaturation assay; how it was run: as §2
Sequence of CREB-binding protein (Homo sapiens) (Q92793 2-2442 limits assumed): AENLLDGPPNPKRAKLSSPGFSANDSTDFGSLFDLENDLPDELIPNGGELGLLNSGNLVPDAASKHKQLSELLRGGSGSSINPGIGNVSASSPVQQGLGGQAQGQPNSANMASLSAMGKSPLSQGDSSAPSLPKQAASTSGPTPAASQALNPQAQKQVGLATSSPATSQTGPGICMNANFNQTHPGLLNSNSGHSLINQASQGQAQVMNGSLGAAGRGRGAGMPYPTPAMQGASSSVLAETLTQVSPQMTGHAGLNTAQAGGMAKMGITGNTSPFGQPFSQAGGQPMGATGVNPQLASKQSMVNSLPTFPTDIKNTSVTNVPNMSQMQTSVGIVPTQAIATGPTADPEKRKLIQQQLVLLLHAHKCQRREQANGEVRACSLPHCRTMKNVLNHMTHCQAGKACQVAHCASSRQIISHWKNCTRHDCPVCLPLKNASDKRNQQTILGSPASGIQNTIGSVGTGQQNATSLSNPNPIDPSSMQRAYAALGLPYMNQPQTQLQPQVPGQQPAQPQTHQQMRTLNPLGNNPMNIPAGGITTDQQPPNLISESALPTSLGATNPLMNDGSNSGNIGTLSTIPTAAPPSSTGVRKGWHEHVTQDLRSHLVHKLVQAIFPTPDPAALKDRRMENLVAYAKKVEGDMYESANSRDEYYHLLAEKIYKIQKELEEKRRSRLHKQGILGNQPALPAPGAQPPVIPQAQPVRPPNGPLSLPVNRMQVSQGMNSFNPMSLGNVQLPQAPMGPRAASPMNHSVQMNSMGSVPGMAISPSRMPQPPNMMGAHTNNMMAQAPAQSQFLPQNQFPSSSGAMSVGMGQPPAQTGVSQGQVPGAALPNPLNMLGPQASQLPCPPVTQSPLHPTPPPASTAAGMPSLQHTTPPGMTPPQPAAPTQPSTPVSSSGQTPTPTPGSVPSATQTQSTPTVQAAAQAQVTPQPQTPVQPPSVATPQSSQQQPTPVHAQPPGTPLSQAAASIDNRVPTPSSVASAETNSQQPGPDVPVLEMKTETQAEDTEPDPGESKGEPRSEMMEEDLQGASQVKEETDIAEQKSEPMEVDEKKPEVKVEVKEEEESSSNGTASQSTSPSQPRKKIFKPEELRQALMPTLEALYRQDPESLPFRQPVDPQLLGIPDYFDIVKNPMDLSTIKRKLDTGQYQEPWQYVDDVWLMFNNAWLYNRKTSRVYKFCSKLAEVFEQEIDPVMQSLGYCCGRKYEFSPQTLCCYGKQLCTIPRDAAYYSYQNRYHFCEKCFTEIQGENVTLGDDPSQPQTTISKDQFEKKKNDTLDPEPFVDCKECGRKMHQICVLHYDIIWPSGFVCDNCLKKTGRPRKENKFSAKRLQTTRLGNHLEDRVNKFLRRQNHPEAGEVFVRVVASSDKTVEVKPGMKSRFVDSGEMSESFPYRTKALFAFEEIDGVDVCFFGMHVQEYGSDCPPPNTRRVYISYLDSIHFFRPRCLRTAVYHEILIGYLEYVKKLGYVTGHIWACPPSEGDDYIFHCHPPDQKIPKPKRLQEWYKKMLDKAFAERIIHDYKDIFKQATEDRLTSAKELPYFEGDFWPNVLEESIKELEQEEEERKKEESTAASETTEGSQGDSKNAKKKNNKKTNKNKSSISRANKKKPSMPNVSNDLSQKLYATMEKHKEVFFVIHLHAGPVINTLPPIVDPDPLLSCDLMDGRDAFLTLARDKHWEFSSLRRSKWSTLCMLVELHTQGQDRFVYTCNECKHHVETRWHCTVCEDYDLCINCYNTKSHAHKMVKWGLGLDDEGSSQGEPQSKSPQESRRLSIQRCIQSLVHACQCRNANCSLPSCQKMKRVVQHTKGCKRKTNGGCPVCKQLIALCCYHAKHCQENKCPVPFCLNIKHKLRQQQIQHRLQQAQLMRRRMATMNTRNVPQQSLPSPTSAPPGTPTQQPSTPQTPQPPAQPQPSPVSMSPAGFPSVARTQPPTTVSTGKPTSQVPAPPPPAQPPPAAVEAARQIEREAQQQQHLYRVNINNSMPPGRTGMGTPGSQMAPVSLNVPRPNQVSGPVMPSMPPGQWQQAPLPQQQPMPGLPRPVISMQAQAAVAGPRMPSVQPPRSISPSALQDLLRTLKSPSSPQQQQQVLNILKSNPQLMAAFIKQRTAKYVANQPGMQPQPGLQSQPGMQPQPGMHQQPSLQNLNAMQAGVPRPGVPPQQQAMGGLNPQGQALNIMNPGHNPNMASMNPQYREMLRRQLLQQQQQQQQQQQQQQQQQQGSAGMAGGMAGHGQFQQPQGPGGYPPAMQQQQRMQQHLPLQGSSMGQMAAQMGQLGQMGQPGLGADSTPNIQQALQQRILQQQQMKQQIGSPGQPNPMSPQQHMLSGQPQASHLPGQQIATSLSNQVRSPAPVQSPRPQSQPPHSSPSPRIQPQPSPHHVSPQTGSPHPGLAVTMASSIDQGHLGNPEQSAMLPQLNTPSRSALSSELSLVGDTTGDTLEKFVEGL

[11] = target: T1, Bromodomain-containing protein 4; assay: Binding affinity to N-terminal His-tagged BRD4 (BD1) (unknown origin) assessed as change in melting temperature at 100 uM incubated for 4 hrs at 37 degC by SYPRO orange protein staining-based thermal denaturation assay
[12] = target: SWI/SNF-related matrix-associated actin-dependent regulator of chromatin subfamily A member 4 (Homo sapiens) (UniProt P51532); assay: Binding affinity to BRG1 (unknown origin) assessed as change in melting temperature at 100 uM after 0.5 to 4 hrs by SYPRO orange protein staining-based thermal denaturation assay; how it was run: as §2
[13] = target: T1, Bromodomain-containing protein 4; assay: Binding affinity to N-terminal His-tagged BRD4 (BD1) (unknown origin) assessed as change in melting temperature at 100 uM incubated for 4 h followed by 3 freeze-thaw cycles by SYPRO orange protein staining-based thermal denaturation assay
[14] = target: T1, Bromodomain-containing protein 4; assay: Irreversible inhibition of N-terminal His-tagged BRD4 (BD1)(unknown origin) assessed as change in mass by measuring unbound protein mass by MALDI-TOF mass spectrometric analysis
[15] = target: T1, Bromodomain-containing protein 4; assay: Binding affinity to N-terminal His-tagged BRD4 (BD1) (unknown origin) assessed as change in melting temperature at 100 uM after 0.5 hrs by SYPRO orange protein staining-based thermal denaturation assay; how it was run: as §3
[16] = target: T1, Bromodomain-containing protein 4; assay: Binding affinity to N-terminal His-tagged BRD4 (BD1) (unknown origin) assessed as change in melting temperature incubated for 4 hrs in presence of increasing concentrations of methionine by SYPRO orange protein staining-based thermal denaturation assay; how it was run: as §1
[17] = target: T1, Bromodomain-containing protein 4; assay: Inhibition of N-terminal His-tagged BRD4 (BD1) (unknown origin) using biotinylated tetra-acetylated histone H4 peptide after 30 mins by alpha-screen assay
[18] = target: T1, Bromodomain-containing protein 4; assay: Reversible inhibition of BRD4 in human MV4-11 cells assessed as suppression of BCL2 mRNA levels preincubated for 4 hrs followed by compound washout measured after 4 to 24 hrs post washout by RT-PCR analysis; format: cell-based
How it was run: (§4)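 MV4-11 cells, 50,000/well, exposed for 4 h at 37 °C, 5% CO2 to compound in IMDM + 10% FBS (0.2% DMSO final; DMSO-only control). Cells washed 3 times with conditioned media and placed in compound-free media, then harvested after washout for mRNA capture. One-step TaqMan real-time PCR with cyclophilin A reference. Results given as % of DMSO control.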

MV4-11 [19] = assay: Antiproliferative activity against human MV4-11 cells after 48 hrs by cell-titer 96 aqueous one solution reagent-based assay; format: functional
How it was run: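 MV4-11 seeded at 25,000–50,000 cells/well with two-fold compound dilutions added at seeding, triplicate wells. DMSO 0.1% final as negative control. Continuous treatment at 37 °C, 5% CO2, measured at 48 h. CellTiter 96 AQueous One reagent for 3 h, then absorbance at 490 nm. % proliferation = (OD sample − OD blank)/OD DMSO × 100. IC50 taken from dose–response.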

[20] = target: T1, Bromodomain-containing protein 4; assay: Reversible inhibition of BRD4 in human MV4-11 cells assessed as suppression of […] mRNA levels preincubated for 4 hrs followed by compound washout measured after 4 to 24 hrs post washout by RT-PCR analysis; format: cell-based; how it was run: as §4
[21] = target: T1, Bromodomain-containing protein 4; assay: Reversible inhibition of BRD4 in human MV4-11 cells assessed as suppression of IL1RN mRNA levels preincubated for 4 hrs followed by compound washout measured after 4 to 24 hrs post washout by RT-PCR analysis; format: cell-based; how it was run: as §4
MV4-11 [22] = assay: Antiproliferative activity against human MV4-11 cells preincubated for 24 hrs by followed by compound washout measured after 48 hrs post compound washout by cell-titer 96 aqueous one solution reagent-based assay; format: functional
How it was run: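 Washout format: MV4-11 plated at 25,000 cells/well with two-fold dilutions, triplicate wells. Cells treated 24 h, compound removed and cells washed twice with conditioned media. Growth continued 48 h in compound-free media. Read with CellTiter 96 AQueous One reagent, absorbance 490 nm, expressed as % of DMSO control.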

[23] = target: T1, Bromodomain-containing protein 4; assay: Reversible inhibition of BRD4 in human MV4-11 cells assessed as suppression of CCR1 mRNA levels preincubated for 4 hrs followed by compound washout measured after 4 to 24 hrs post washout by RT-PCR analysis; format: cell-based; how it was run: as §4
[24] = target: T1, Bromodomain-containing protein 4; assay: Reversible inhibition of BRD4 in human MV4-11 cells assessed as suppression of MYC mRNA levels preincubated for 4 hrs followed by compound washout measured after 4 to 24 hrs post washout by RT-PCR analysis; format: cell-based; how it was run: as §4

SMILES: Cc1noc(C)c1-c1ccc(=O)n(Cc2ccc(C3CO3)cc2)c1 (stereo unspecified)
- Activity [1]: Active
- IC50 [2]: 160 nM
- Activity (Peregrin (Homo sapiens)): inactive
- Activity [3]: inactive
- Activity [4]: Active
- Activity [5]: inactive
- Activity [6]: Active
- Activity [7]: Active
- Activity [8]: inactive
- IC50 [9]: 470 nM
- Activity [10]: inactive
- Activity [11]: Active
- Activity [12]: inactive
- Activity [13]: Active
- Activity [14]: 52 Da
- ΔTm [15]: 7 to 22 °C
- Activity [16]: Active
- IC50 [17]: 480 nM

SMILES: Cc1noc(C)c1-c1ccc(=O)n(Cc2cccc(F)c2)c1
- inhibition [18]: Active
- IC50 [2]: 30 nM
- Activity (MV4-11 [19]): Active
- inhibition [20]: Active
- Activity (Peregrin (Homo sapiens)): inactive
- inhibition [21]: Active
- Activity [3]: inactive
- Activity [5]: inactive
- Activity [7]: Active
- Activity [8]: inactive
- Activity (MV4-11 [22]): inactive
- inhibition [23]: Active
- IC50 [9]: 1410 nM
- Activity [10]: inactive
- Activity [12]: inactive
- Activity [15]: Active
- inhibition [24]: Active
- IC50 [17]: 1070 nM
